The record followed here is ChEMBL document CHEMBL1765026, “Small molecule agonists of the orphan nuclear receptors steroidogenic factor-1 (SF-1, NR5A1) and liver receptor homologue-1 (LRH-1, NR5A2)” (J Med Chem, 2011).

Each structure is given as a SMILES string. The source made the active and inactive calls. The rule behind the calls is not given here.

Data set [1] addresses T1, Steroidogenic factor 1 (Homo sapiens, UniProt Q13285). The data set is described as follows: Inverse agonist activity at SF-1. Type of data set: functional.
Another data set has as its system NCI-H295RR. Description: Inhibition of doxycycline induced proliferation in human NCI-H295RR cells. Type of data set: functional, cell-based.
In data set [2] the target is T1, Steroidogenic factor 1. Description: Agonist activity at human SF-1 assessed as DAX1 1-23 peptide recruitment by TR-FRET assay. Type of data set: functional. The method in brief:
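Biotinylated, bacterially expressed human SF-1 LBD was bound to APC-streptavidin. Biotinylated DAX-1 peptide (aa 1–23) was bound to europium-streptavidin. Receptor and peptide were incubated with test compound, typically at 11 concentrations from 1 nm to 10 µM. Recruitment was read by TR-FRET as the 671/618 nm fluorescence ratio, and pEC50 was calculated from the dose–response curve.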

Data set [3] has as its target T1, Steroidogenic factor 1. The data set is described as follows: Agonist activity at human SF-1 assessed as DAX1 1-23 peptide recruitment by TR-FRET assay relative to control.
Data set [4] deals with Steroidogenic factor 1 (Mus musculus) (UniProt P33242). Description: Agonist activity at mouse SF-1 expressed in HEK293 cells assessed as increase in SHP mRNA levels at 10 uM after 24 hrs by RT-qPCR method. Type of data set: functional, cell-based. Put shortly:
(§1)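 HEK293 cells stably carrying Tet-inducible, 3XFlag-tagged mouse SF-1 were induced with 100 ng/mL Tet, and compound in DMSO was added 16 h later. Cells were treated at 10 µM for 24 h. Transcript levels were measured by RT-qPCR and expressed relative to DMSO vehicle.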

Data set [5] has the same target. The data set is described as follows: Displacement of dipalmitoyl phosphatidylinositol 4,5-bisphosphate from mouse SF-1 ligand binding domain at 100 uM after 16 hrs with Coomassie blue staining by PAGE method.
Data set [6] shares this target. Description: Displacement of dipalmitoyl phosphatidylinositol 4,5-bisphosphate from mouse SF-1 ligand binding domain at 1 uM after 16 hrs with Coomassie blue staining by PAGE method.
For data set [7] the target is unchanged. Description: Agonist activity at mouse SF-1 expressed in HEK293 cells assessed as increase in GOS2 mRNA levels at 10 uM after 24 hrs by RT-qPCR method. The class given is functional, cell-based. Put shortly: as §1
Data set [8] can be described thus: Solubility of the compound. Type of data set: physicochemical.
Data set [9] addresses Steroidogenic factor 1 (Mus musculus) (UniProt P33242). Description: Agonist activity at mouse SF-1 expressed in HEK293 cells assessed as increase in StAR mRNA levels at 10 uM after 24 hrs by RT-qPCR method. Type of data set: functional, cell-based. Put shortly: as §1
For data set [10] the target is unchanged. The data set is described as follows: Agonist activity at mouse SF-1 expressed in HEK293 cells assessed as increase in MeOx1 mRNA levels at 10 uM after 24 hrs by RT-qPCR method. Type of data set: functional, cell-based. The method in brief:
as §1

For data set [11], the target named is Nuclear receptor subfamily 5 group A member 2 (Homo sapiens) (UniProt O00482). Description: Agonist activity at human LRH-1 ligand binding domain at 100 uM with Coomassie blue staining by PAGE method.
The target in data set [12] is T1, Steroidogenic factor 1. Description: Agonist activity at human SF-1 assessed as DAX1 1-23 peptide recruitment by TR-FRET assay relative to control.
Data set [13] has as its target Steroidogenic factor 1 (Mus musculus) (UniProt P33242). Description: Agonist activity at mouse SF-1 expressed in HEK293 cells assessed as increase in SHP mRNA levels at 5 uM after 24 hrs by RT-qPCR method. Type of data set: functional, cell-based. The method in brief:
(§2)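 Stable HEK293 lines expressing Tet-inducible mouse SF-1 or empty vector were induced with 100 ng/mL Tet, with compound in DMSO added 16 h afterward. Cells were exposed to a dose series for 24 h. SHP mRNA was quantified by RT-qPCR relative to DMSO, with significance by p-value.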

Data set [14] shares this target. The data set is described as follows: Agonist activity at mouse SF-1 expressed in HEK293 cells assessed as increase in SHP mRNA levels after 24 hrs by RT-qPCR method. Type of data set: functional, cell-based. The method in brief:
as §2

Data set [15] addresses Nuclear receptor subfamily 5 group A member 2 (Homo sapiens) (UniProt O00482).

Sequence of Nuclear receptor subfamily 5 group A member 2 (Homo sapiens) (O00482 whole entry, the tested form may be a part): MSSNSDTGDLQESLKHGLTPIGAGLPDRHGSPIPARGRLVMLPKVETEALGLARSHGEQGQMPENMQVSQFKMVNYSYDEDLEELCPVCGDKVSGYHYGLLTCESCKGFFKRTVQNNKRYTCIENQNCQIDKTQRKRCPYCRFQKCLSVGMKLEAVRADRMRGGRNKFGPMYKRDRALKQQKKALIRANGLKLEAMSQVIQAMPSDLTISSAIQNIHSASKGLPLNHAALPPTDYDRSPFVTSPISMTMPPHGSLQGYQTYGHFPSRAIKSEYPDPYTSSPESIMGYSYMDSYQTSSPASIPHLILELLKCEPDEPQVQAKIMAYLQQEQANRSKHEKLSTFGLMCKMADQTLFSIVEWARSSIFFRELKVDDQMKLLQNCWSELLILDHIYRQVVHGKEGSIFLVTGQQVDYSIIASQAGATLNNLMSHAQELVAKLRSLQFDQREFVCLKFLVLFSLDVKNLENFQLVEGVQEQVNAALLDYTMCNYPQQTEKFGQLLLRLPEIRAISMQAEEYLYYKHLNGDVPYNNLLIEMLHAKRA
T1 sequence (Q13285 whole entry): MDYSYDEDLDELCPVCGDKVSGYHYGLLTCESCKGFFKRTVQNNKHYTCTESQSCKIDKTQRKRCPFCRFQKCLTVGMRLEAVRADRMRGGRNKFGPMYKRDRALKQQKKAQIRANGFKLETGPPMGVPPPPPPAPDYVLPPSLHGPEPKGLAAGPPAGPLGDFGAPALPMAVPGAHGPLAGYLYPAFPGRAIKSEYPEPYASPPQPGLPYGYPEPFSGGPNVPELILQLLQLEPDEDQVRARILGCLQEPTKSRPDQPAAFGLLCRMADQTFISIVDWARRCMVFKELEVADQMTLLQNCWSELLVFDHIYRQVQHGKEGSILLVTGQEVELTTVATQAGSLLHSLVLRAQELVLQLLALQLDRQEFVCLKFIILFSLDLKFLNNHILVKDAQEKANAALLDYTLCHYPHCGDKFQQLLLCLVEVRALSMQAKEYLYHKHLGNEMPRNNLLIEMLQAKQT
Sequence of Steroidogenic factor 1 (Mus musculus) (P33242 whole entry): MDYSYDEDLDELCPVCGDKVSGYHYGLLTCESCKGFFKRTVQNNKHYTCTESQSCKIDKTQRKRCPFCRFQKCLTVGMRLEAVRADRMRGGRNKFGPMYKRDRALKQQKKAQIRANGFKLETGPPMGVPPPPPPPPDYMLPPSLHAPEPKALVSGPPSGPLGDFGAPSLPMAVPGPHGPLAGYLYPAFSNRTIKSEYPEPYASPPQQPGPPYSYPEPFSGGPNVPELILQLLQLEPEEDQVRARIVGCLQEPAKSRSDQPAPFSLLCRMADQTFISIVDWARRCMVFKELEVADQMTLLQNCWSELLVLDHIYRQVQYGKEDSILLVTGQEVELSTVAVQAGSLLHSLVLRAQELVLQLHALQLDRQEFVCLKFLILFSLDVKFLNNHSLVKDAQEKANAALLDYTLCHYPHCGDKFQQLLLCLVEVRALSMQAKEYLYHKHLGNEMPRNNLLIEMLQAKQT

For `CCCCCCCOc1ccc(O)cc1`, the IC50 at Steroidogenic factor 1 [1] stood at 7300 nM.

Take `CCOC(=O)C(C)Oc1cccc2c(=O)n(CC(=O)Nc3ccc(OC)cc3)ccc12` (stereo not given): the result in the data set on NCI-H295RR was Active.

Consider `CCCCCCC1=C(c2ccccc2)[C@]2(OCC(C)CC)CCC[C@@H]2C1` (mixture of isomers), for which the Ratio at Steroidogenic factor 1 [2] was 0.56. Further, on Steroidogenic factor 1 [3], the concentration for a half-maximal effect (EC50) is 200 nM.

For `CCCCCCC1=C(c2ccccc2)[C@]2(OCCC)CCC[C@@H]2C1` (racemic), at Steroidogenic factor 1 [2], the Ratio amounted to 0.67. Further, the concentration giving a half-maximal response (EC50) at Steroidogenic factor 1 [3] is 200 nM.

Consider `C=C(CCCC)[C@@]12CCC[C@@H]1CC(CCCCCC)=C2c1ccccc1` (racemic), for which the Ratio at Steroidogenic factor 1 [2] was found to be 0.76. Besides, the outcome in data set [4] and in data set [5] was inactive. Further, at Steroidogenic factor 1 [3], the EC50 was 200 nM.

Consider `C=C(c1ccccc1)[C@@]12CCC[C@@H]1CC(CCCCCC)=C2C1CCCCC1` (racemic), for which the Ratio on Steroidogenic factor 1 [2] came out at 0.59. Besides, the EC50 on Steroidogenic factor 1 [3] was 200 nM.

As to `C=C(c1ccccc1)[C@@]12CCC[C@@H]1CC([Si](C)(C)c1ccccc1)=C2c1ccccc1` (racemic), the Ratio on Steroidogenic factor 1 [2] worked out at 0.33. Moreover, at Steroidogenic factor 1 [3], the EC50 is 63.1 nM.

As for `C=C(c1ccccc1)[C@@]12CN(C)C[C@@H]1CC(CCCCCC)=C2c1ccccc1` (racemic), the result in data set [6], in data set [7], in data set [4], in [9], in data set [10] and in [11] was Active. For the same compound, the solubility result in [8] is reported as “soluble”.

Take `C=C(c1ccccc1)[C@@]12CN(Cc3ccccc3)C[C@@H]1CC(CCCCCC)=C2c1ccccc1` (racemic): the pEC50 entry on Steroidogenic factor 1 [12] was “inactive”. For the same compound, the solubility result in data set [8] is “soluble”.

With `C=C(c1ccccc1)[C@@]12CC[C@@H](O)[C@@H]1CC(CCCCCC)=C2c1ccccc1` (racemic), the result in data set [6], in data set [13], in data set [7], in data set [4], in data set [9] and in data set [10] was Active. Besides, the Activity result in data set [14] is “Dose-dependent effect”. Also, the solubility entry in data set [8] is listed as “soluble”.

Regarding `C=C(c1ccccc1)[C@@]12C[C@H](OC(C)=O)C[C@@H]1CC(CCCCCC)=C2c1ccccc1` (racemic), on Steroidogenic factor 1 [2], the Ratio stood at 0.34. The concentration for a half-maximal effect (EC50) at Steroidogenic factor 1 [3] is 200 nM.

With `C=C(CCCCCC)[C@@]12CCC[C@@H]1CC(CCCCCC)=C2c1ccccc1` (racemic), the pEC50 result (at Steroidogenic factor 1 [12]; in data set [15]) was “inactive” throughout.

Take `C=C(CCCCCCCC)[C@@]12CCC[C@@H]1CC(CCCCCC)=C2c1ccccc1` (racemic): the pEC50 result (on Steroidogenic factor 1 [12]; in data set [15]) was “inactive” throughout.

On to `C=C(c1ccc(-c2ccccc2)cc1)[C@@]12CCC[C@@H]1CC(CCCCCC)=C2c1ccccc1` (racemic), for which the pEC50 result (on Steroidogenic factor 1 [12]; in data set [15]) was “inactive” each time.

With `C=C(c1ccc(C(C)(C)C)cc1)[C@@]12CCC[C@@H]1CC(CCCCCC)=C2c1ccccc1` (racemic), the pEC50 entry (on Steroidogenic factor 1 [12]; in data set [15]) was “inactive” throughout.

Regarding `C=C(c1ccc(CC)cc1)[C@@]12CCC[C@@H]1CC(CCCCCC)=C2c1ccccc1` (racemic), the pEC50 entry (on Steroidogenic factor 1 [12]; in data set [15]) was “inactive” throughout.

In the case of `C=C(c1ccc(CCCC)cc1)[C@@]12CCC[C@@H]1CC(CCCCCC)=C2c1ccccc1` (racemic), the pEC50 entry on Steroidogenic factor 1 [12] is “inactive”.

`C=C(c1ccc(OC)cc1)[C@@]12CCC[C@@H]1CC(CCCCCC)=C2c1ccccc1` (racemic): the pEC50 entry (at Steroidogenic factor 1 [12]; in [15]) was “inactive” each time.

On to `C=C(c1ccccc1)[C@@]12CCC[C@@H]1CC(CCCCCC)=C2CCC` (racemic), for which the pEC50 entry in data set [15] was “inactive”.

For the compound `C=C(c1ccccc1)[C@@]12CCC[C@@H]1CC(CCCCCC)=C2CCCC` (racemic), in data set [15], the pEC50 result was “inactive”.

Regarding `C=C(c1ccccc1)[C@@]12CCC[C@@H]1CC(CCCCCC)=C2CCCCCC` (racemic), the pEC50 entry (on Steroidogenic factor 1 [12]; in data set [15]) was “inactive” in each case.

Regarding `C=C(c1ccccc1)[C@@]12CCC[C@@H]1CC(CCCCCC)=C2CCCO` (racemic), the pEC50 result at Steroidogenic factor 1 [12] was “inactive”. For the same compound, the outcome in data set [4] and in data set [5] was inactive.

Take `C=C(c1ccccc1)[C@@]12CCC[C@@H]1CC(CCCCCC)=C2c1ccc(CC)cc1` (racemic): the pEC50 result (at Steroidogenic factor 1 [12]; in data set [15]) was “inactive” throughout.

As for `C=C(c1ccccc1)[C@@]12CCC[C@@H]1CC=C2c1ccccc1` (racemic), the pEC50 result (on Steroidogenic factor 1 [12]; in [15]) was “inactive” throughout.

For the compound `C=C(c1ccccc1)[C@@]12C[C@@H](OC(C)=O)C[C@@H]1CC(CCCCCC)=C2c1ccccc1` (racemic), the pEC50 entry (at Steroidogenic factor 1 [12]; in data set [15]) was “inactive” in each case.

Regarding `CCCCCCC1=C(c2ccccc2)[C@]2(OC)CCC[C@@H]2C1` (racemic), the pEC50 result (on Steroidogenic factor 1 [12]; in data set [15]) was “inactive” throughout.

Take `CCCCCCC1=C(c2ccccc2)[C@]2(OCCCCC)CCC[C@@H]2C1` (racemic): the pEC50 entry in [15] was “inactive”.

For the compound `CCCCCCC1=C(c2ccccc2)[C@]2(OCc3ccccc3)CCC[C@@H]2C1` (racemic), the pEC50 entry at Steroidogenic factor 1 [12] is “inactive”.

Consider `CCCCCCO[C@@]12CCC[C@@H]1CC(CCCCCC)=C2c1ccccc1` (racemic), for which the pEC50 result (at Steroidogenic factor 1 [12]; in [15]) was “inactive” throughout.
